Source: PubChem
In the library only some 2.9% were active in any assay of this set; here they are far more common.
DENV2 CPE rescue – protects cells from dengue virus 2 cytopathic effect; DENV2-infected cells, cytopathic effect rescue, plate reader; CPE inhibition, % at 9.99 µM; hit rate 1.7% among 350,000; AID 651640; in the data active = CPE inhibition above about 20%, passing the limit was not always enough; inconclusive = no clear call, values can overlap the other calls; tested in BHK-21 cells;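 also: 0% = median of neutral control wells and 100% = median of positive control wells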
S100A4 MyoIIA – S100A4-myosin IIA interaction inhibition; P26447; inhibition, % at 10.7 µM; S100A4/TAMRA-MyoIIA peptide fluorescence polarization; hit rate 0.14% among 360,000;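 active = mean inhibition of at least 70% across replicates, with every replicate also reaching that level; inconclusive = mean inhibition reaches 70% but some replicates fall short; inactive = mean inhibition below 70%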
Target sequence (P26447 whole entry, looked up): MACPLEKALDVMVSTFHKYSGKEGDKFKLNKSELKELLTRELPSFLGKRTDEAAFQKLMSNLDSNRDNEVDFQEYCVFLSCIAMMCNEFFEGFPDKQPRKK
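Material: S100A4 monomer protein / Buffer or medium: 50 mM HEPES pH 7.2, 10 mM CaCl2, 100 mM KCl / Times: 5 min incubation before reading / Benchmarks: neutral control DMSO, positive control TFP / Reagent: labelled myosin peptide probe, 5 nM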
CAL PDZ FP-1 – inhibitors of human CAL PDZ peptide binding; hit rate 0.02% among 330,000; inhibition, % at 20 µM; purified CAL PDZ, TMR-peptide fluorescence polarization, 1 h;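 active = highest replicate inhibition of at least 40%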;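 also: plate controls were DMSO neutral control wells for no effect and unlabeled competitor peptide control wells for full effect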
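Read-out basis: mP drop reported as inhibition | Assay system: Tagged CAL PDZ protein CerCALP, purified | Benchmarks: Unlabelled peptide for full inhibition, DMSO wells as neutral | Schedule: 1 h incubation at room temperature before polarization reading | Buffer or medium: Sodium phosphate/NaCl buffer pH 7.4 with TCEP, IgG, Thesit | Doses: Single point, 20 µM | Measured by: Fluorescence polarization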
ERAP1 inh – blocks human ERAP1 aminopeptidase activity; hit rate 0.15% among 340,000; inhibition, % at 10.7 µM; recombinant ERAP1, Leu-AMC fluorescence, 60 min; Q9NZ08; AID 652197;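 active = mean replicate inhibition of at least 30%, or all replicates individually reaching that 30% level; inactive = mean below 30% and not every replicate reaching it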;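 also: 0% = neutral control wells and 100% = L-leucinethiol positive control wells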
SIRT5 inh – inhibitors of human sirtuin-5 desuccinylase. Purified SirT5, succinyl-peptide AMC, trypsin-coupled fluorescence. hit rate 1.1% among 330,000. Q9NXA8. AID 652115. inhibition, % at 15 µM; in the data active = inhibition above about 15%; inconclusive = no clear call, values can overlap the other calls
Target sequence (Q9NXA8 whole entry, looked up): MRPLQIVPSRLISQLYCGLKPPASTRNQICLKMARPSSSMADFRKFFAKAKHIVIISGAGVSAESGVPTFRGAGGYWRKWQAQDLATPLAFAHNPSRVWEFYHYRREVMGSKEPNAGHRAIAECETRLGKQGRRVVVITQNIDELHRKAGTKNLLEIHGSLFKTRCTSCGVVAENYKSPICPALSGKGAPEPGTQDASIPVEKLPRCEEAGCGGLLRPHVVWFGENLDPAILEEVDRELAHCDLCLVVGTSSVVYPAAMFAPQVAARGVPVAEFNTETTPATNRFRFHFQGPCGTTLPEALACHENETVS
CAL PDZ FP-2 – CAL PDZ (human) peptide binding inhibition. purified CAL PDZ, TMR-peptide fluorescence polarization, 1 h. inhibition, % at 24.9 µM. hit rate 0.92% among 300,000;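 active = mean inhibition of at least 30% with at least half of replicates also reaching 30%; inconclusive = no clear call, values can overlap the other calls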;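 also: 0% = DMSO neutral control and 100% = excess unlabeled competitor peptide PRC23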
Starred values were filed as active, the others as inactive; ? = inconclusive; . = no result given; ! = a repeat was not active.

SMILES | DENV2 CPE rescue | S100A4 MyoIIA | CAL PDZ FP-1 | ERAP1 inh | SIRT5 inh | CAL PDZ FP-2
C[C@H]1CN([C@@H](C)CO)C(=O)c2cc(NS(=O)(=O)c3cn(C)cn3)ccc2O[C@@H]1CN(C)Cc1ccccc1 | 23.7* | -4.4 | . | -0.5 | -25.2 | .
O=C(C[C@@H]1C=C[C@@H](NC(=O)Nc2ccccc2F)[C@H](CO)O1)NCc1ccc(-c2ccccc2)cc1 | 11.7 | 20.9 | . | -0.6 | -2.4 | .
C[C@@H]1COC(=O)[C@@H](Cc2ccc(F)cc2)C/C=C\C[C@@H](CC(=O)N[C@H](CO)Cc2ccccc2)C(=O)N1 | -5.8 | 3.0 | -0.8 | . | . | -2.7
C[C@H](CO)N1C[C@H](C)[C@H](CN(C)C(=O)C2CCC2)Oc2ncc(C3=CCCC3)cc2C1=O | 29.7* | -1.3 | . | -1.9 | 0.6 | .
CCC(=O)N1CC2(CN(Cc3ccc(F)cc3)C2)c2c(n(C)c3cc(OC)ccc23)[C@@H]1CO | 21.4* | -9.5 | . | 1.3 | -4.7 | .
O=C(CSc1nc(=O)n2ccccc2n1)N1N=C(c2cccs2)CC1c1ccc(F)cc1 (centres undefined) | 59.5* | -2.9 | -3.1 | 0.4 | 1.0 | -2.6
CCO[C@H]1OC(C(=O)O)=C[C@@H](c2ccc3c(c2)OCO3)[C@@H]1CCCO | 23.8* | -15.3 | 0.0 | -2.9 | -1.6 | -0.3
CC(C)CN(C[C@H]1N[C@H](CO)[C@@H]1c1ccccc1)C(=O)C1CCCC1 | -2.6 | 8.5 | . | -1.2 | 7.5 | .
CCCNC(=O)N1CC2(CCN(CC3CC3)CC2)c2c([nH]c3cc(OC)ccc23)[C@@H]1CO | 24.4* | 4.4 | . | 1.9 | 5.0 | .
O=C(CN1CCOCC1)NCC[C@@H]1CC[C@H](NC(=O)Nc2ccc(F)cc2)[C@@H](CO)O1 | -6.1 | 8.1 | . | -1.5 | 1.2 | .
COCCNC(=O)C[C@@H]1C[C@H]2c3cc(NS(=O)(=O)c4ccc(F)cc4)ccc3O[C@H]2[C@H](CO)O1 | 2.4 | . | . | . | . | .
C[C@@H]1CN([C@@H](C)CO)C(=O)c2cc(NC(=O)Nc3cccc4ccccc34)ccc2O[C@@H](C)CCCCO[C@@H]1CN(C)CC1CCCCC1 | -3.4 | 13.6 | . | -6.1 | 2.7 | .
CC(C)Oc1cccc(C(=O)Nc2ccc(CN3CCOCC3)cc2)c1 | -4.2 | -6.3 | -3.0 | 2.4 | -1.3 | -1.0
C[C@@H]1CN([C@@H](C)CO)C(=O)CCCn2cc(nn2)CO[C@H]1CN(C)S(=O)(=O)c1ccc(Cl)cc1 | 20.8*! | 0.6 | . | -0.9 | -1.1 | .
CCCCOc1ccc(C(=O)Nc2ccc(CN3CCOCC3)cc2)cc1 | ? | 8.9 | 0.3 | 0.0 | 28.8* | -1.5
CN(C)c1ccc(C(=O)OCC(=O)NC2CCCCCC2)cc1 | 2.2 | -2.9 | 27.7 | 1.3 | -4.0 | 31.9*
N/C(=N\OC(=O)Cc1ccccc1[N+](=O)[O-])c1cccnc1 | -0.9 | -14.1 | . | -0.1 | -3.5 | 76.6*
CN(C)CC(=O)N1[C@H](CO)[C@H](c2ccccc2)C12CN(CCC(F)(F)F)C2 | 20.9* | -1.4 | . | 1.1 | 13.0 | .
CC1C(=O)N(Cc2cn(CC3CCCCC3)nn2)CCS(=O)(=O)N1Cc1ccc(-c2ccncc2)cc1 (centres undefined) | 7.9 | 1.4 | . | 0.3 | 3.5 | .
C[C@@H]1CN([C@@H](C)CO)C(=O)c2cc(NC(=O)c3ccncc3)ccc2O[C@@H](C)CCCCO[C@@H]1CN(C)S(C)(=O)=O | 3.8 | . | . | . | . | .
COc1cc(/C=N/N2CCN(Cc3ccc(Cl)cc3)CC2)ccc1OC(C)=O | 1.3 | -1.0 | 0.0 | . | -0.3 | 2.1
O=C1NC(=O)/C(=C/c2cc3c(cc2Br)OCO3)S1 | 21.7* | -0.1 | -5.7 | 2.0 | 5.2 | -2.9
COc1ccc(CNc2nc3nc(-c4ccccc4)cc(=O)n3[nH]2)cc1OC | . | . | -0.9 | . | . | 39.6*
COc1ccc(S(=O)(=O)Nc2cccc3c2O[C@@H](CN(C)S(=O)(=O)c2ccc(OC)cc2)[C@@H](C)CN([C@H](C)CO)C3=O)cc1 | . | -1.4 | . | -2.8 | 0.5 | .
O=C(C[C@@H]1CC[C@H]2[C@@H](COC[C@H](O)CN2CCc2ccccc2)O1)NCc1ccc(Oc2ccccc2)cc1 | 23.6* | -14.0 | . | -0.1 | 3.0 | .
Cc1ncc([N+](=O)[O-])n1CC(=O)Nc1ccc(Cl)cc1 | 1.3 | -5.1 | -0.8 | -0.3 | -0.3 | -2.5
